Reference: ChEMBL document CHEMBL1148520, “5-(Dimethoxymethyl)-2'-deoxyuridine: a novel gem diether nucleoside with anti-orthopoxvirus activity” (J Med Chem, 2006)

Experiments:
Cowpox virus [1] = test: Antiviral activity against cowpox virus Brighton measured as cytopathogenicity in HFF cells; format: functional, organism-based
HFF = test: Cytotoxicity against HFF cell line by neutral red toxicity assay; format: functional; settings: Homo sapiens
How it was run: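 Confluent uninfected HFF monolayers exposed to various drug concentrations for 7 days at 37 °C. Viability read by neutral red uptake. CC50 is the concentration reducing neutral red uptake by 50%.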

Vaccinia virus = test: Antiviral activity against vaccinia virus Copenhagen assessed as plaque reduction in HFF cells; format: functional, organism-based; settings: Orthopoxvirus vaccinia
Cowpox virus [2] = test: Antiviral activity against cowpox virus Brighton by plaque reduction in HFF cells; format: functional, organism-based

| SMILES | EC50 (Cowpox virus [1]) [µM] | CC50 (HFF) [µM] | EC50 (Vaccinia virus) [µM] | EC50 (Cowpox virus [2]) [µM] |
| --- | --- | --- | --- | --- |
| CC(=O)OC[C@H]1OC(n2cc(C3OCCO3)c(=O)[nH]c2=O)C[C@@H]1OC(C)=O (stereo not given in full) | > 300 | > 300 | – | – |
| O=Cc1cn([C@H]2C[C@H](O)[C@@H](CO)O2)c(=O)[nH]c1=O | > 300 | > 300 | – | – |
| O=c1[nH]c(=O)n(C2CC(O)[C@@H](CO)O2)cc1C1OCCCO1 (single isomer, unassigned) | > 300 | > 300 | – | – |
| CC(=O)OC[C@H]1OC(n2cc(C=O)c(=O)[nH]c2=O)C[C@@H]1OC(C)=O (stereo not given in full) | > 300 | > 300 | – | – |
| COC(OC)c1cnc(O)nc1O | > 300 | > 300 | – | – |
| Nc1ccn(C[C@@H](CO)OCP(=O)(O)O)c(=O)n1 [CIDOFOVIR] | 8.3 | > 300 | 9 | 9 |
| COC(OC)c1cn(C2C[C@H](OC(C)=O)[C@@H](COC(C)=O)O2)c(=O)[nH]c1=O (stereo not given in full) | > 300 | > 300 | – | – |
| CCOC(OCC)c1cn(C2C[C@H](O)[C@@H](CO)O2)c(=O)[nH]c1=O (stereo not given in full) | > 60 | > 300 | – | – |
| CCOC(OCC)c1cn(C2C[C@H](OC(C)=O)[C@@H](COC(C)=O)O2)c(=O)[nH]c1=O (stereo not given in full) | 52.4 | > 300 | 79 | 25.8 |
| CC(=O)OC[C@H]1OC(n2cc(C3OCCCO3)c(=O)[nH]c2=O)C[C@@H]1OC(C)=O (stereo not given in full) | > 300 | > 300 | – | – |
| COC(OC)c1cn(C2C[C@H](O)[C@@H](CO)O2)c(=O)[nH]c1=O (stereo not given in full) | 11.7 | > 300 | 9 | 7.4 |
| O=c1[nH]c(=O)n(C2CC(O)[C@@H](CO)O2)cc1C1OCCO1 (single isomer, unassigned) | > 300 | > 300 | – | – |
